Reference: ChEMBL document CHEMBL2331324, “Synthesis and biological evaluation of guanidino analogues of roscovitine” (Eur J Med Chem, 2013)

Tests used:
[1] = biological target: Proto-oncogene tyrosine-protein kinase Src (Homo sapiens) (UniProt P12931); assay: Inhibition of recombinant SRC (unknown origin) assessed as residual activity using [gamma-33P]ATP as substrate at 1 uM
Outline: (§1)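 Kinase panel screen with each compound at 1 µM, in duplicate. Reactions were started with [γ-33P]ATP (800 cpm/pmol) at 5, 20 or 50 µM, chosen per enzyme to be at or below its ATP Km. Reactions were stopped with phosphoric acid and spotted onto P81 filters. Results are given as residual kinase activity.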

[2] = biological target: Cyclin-dependent kinase 2/cyclin A (Homo sapiens) (UniProt P24941+P20248+P78396); assay: Inhibition of recombinant CDK2/cyclin A (unknown origin) assessed as residual activity using [gamma-33P]ATP as substrate at 1 uM; type: protein-complex assay
Outline: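 CDK2/cyclin A included in the radiometric panel at 1 µM in duplicate. Reactions started with [γ-33P]ATP (800 cpm/pmol) at 5, 20 or 50 µM, at or below the enzyme's ATP Km. Stopped with phosphoric acid, spotted onto P81 filters; result given as residual kinase activity.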

[3] = biological target: Calcium/calmodulin-dependent protein kinase type 1 (Homo sapiens) (UniProt Q14012); assay: Inhibition of recombinant CAMK1 (unknown origin) assessed as residual activity using [gamma-33P]ATP as substrate at 1 uM
Outline: (§2)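 Recombinant kinase panel screened at 1 µM in duplicate. Reactions started with [γ-33P]ATP (800 cpm/pmol) at 5, 20 or 50 µM, chosen to sit at or below each enzyme's ATP Km. Stopped with phosphoric acid and spotted onto P81 filters. Result given as residual kinase activity.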

[4] = biological target: Eukaryotic elongation factor 2 kinase (Homo sapiens) (UniProt O00418); assay: Inhibition of recombinant EF2K (unknown origin) assessed as residual activity using [gamma-33P]ATP as substrate at 1 uM; outline: as §2
Chain of Eukaryotic elongation factor 2 kinase (Homo sapiens) (O00418 whole entry): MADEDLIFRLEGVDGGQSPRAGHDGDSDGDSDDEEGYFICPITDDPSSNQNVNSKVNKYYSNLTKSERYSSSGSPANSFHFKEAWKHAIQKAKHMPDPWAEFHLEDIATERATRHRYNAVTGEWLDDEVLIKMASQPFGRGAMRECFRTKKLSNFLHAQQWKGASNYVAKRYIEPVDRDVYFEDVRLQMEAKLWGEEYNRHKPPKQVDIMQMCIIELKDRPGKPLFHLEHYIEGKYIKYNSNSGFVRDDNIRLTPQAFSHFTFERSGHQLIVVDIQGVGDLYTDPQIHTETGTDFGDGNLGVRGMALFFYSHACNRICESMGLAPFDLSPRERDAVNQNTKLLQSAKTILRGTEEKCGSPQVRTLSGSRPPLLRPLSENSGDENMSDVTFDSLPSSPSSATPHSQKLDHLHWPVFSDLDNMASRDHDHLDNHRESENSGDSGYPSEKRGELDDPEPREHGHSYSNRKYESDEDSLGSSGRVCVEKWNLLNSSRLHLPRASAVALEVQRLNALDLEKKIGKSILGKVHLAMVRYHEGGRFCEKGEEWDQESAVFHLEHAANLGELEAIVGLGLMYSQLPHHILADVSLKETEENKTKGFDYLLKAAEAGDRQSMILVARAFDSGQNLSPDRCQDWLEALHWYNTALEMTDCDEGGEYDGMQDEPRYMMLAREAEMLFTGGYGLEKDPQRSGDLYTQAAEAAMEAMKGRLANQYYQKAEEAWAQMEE

[5] = biological target: Ribosomal protein S6 kinase alpha-1 (Homo sapiens) (UniProt Q15418); assay: Inhibition of recombinant RSK1 (unknown origin) assessed as residual activity using [gamma-33P]ATP as substrate at 1 uM; outline: as §1
[6] = biological target: Misshapen-like kinase 1 (Homo sapiens) (UniProt Q8N4C8); assay: Inhibition of recombinant MINK1 (unknown origin) assessed as residual activity using [gamma-33P]ATP as substrate at 1 uM
Outline: (§3)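 Selectivity panel run under previously published conditions. Screened at 1 μM in duplicate. Reactions started with [γ-33P]ATP (800 cpm/pmol) at 5, 20 or 50 μM, chosen to be at or below each enzyme's ATP Km. Stopped with phosphoric acid, spotted onto P81 filters. Result expressed as residual kinase activity.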

[7] = biological target: MAP kinase-activated protein kinase 5 (Homo sapiens) (UniProt Q8IW41); assay: Inhibition of recombinant PRAK (unknown origin) assessed as residual activity using [gamma-33P]ATP as substrate at 1 uM; outline: as §3
[8] = biological target: Mitogen-activated protein kinase kinase kinase 1 (Homo sapiens) (UniProt Q13233); assay: Inhibition of recombinant MEKK1 (unknown origin) assessed as residual activity using [gamma-33P]ATP as substrate at 1 uM; outline: as §3
[9] = biological target: MAP/microtubule affinity-regulating kinase 3 (Homo sapiens) (UniProt P27448); assay: Inhibition of recombinant MARK3 (unknown origin) assessed as residual activity using [gamma-33P]ATP as substrate at 1 uM; outline: as §3
[10] = biological target: Serine/threonine-protein kinase D1 (Homo sapiens) (UniProt Q15139); assay: Inhibition of recombinant PKD1 (unknown origin) assessed as residual activity using [gamma-33P]ATP as substrate at 1 uM; outline: as §3
[11] = biological target: Serine/threonine-protein kinase pim-2 (Homo sapiens) (UniProt Q9P1W9); assay: Inhibition of recombinant PIM2 (unknown origin) assessed as residual activity using [gamma-33P]ATP as substrate at 1 uM; outline: as §3
Chain of Serine/threonine-protein kinase pim-2 (Homo sapiens) (Q9P1W9 whole entry, looked up): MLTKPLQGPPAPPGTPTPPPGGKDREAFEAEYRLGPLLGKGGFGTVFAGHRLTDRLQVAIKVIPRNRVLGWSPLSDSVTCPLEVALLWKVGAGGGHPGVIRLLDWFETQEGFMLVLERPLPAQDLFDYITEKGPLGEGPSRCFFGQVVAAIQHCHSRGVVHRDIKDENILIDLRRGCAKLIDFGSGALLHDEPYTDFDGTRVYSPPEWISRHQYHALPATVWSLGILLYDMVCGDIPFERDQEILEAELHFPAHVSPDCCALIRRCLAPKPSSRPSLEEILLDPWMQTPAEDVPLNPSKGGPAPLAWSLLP

[12] = biological target: Tyrosine-protein kinase CSK (Homo sapiens) (UniProt P41240); assay: Inhibition of recombinant CSK (unknown origin) assessed as residual activity using [gamma-33P]ATP as substrate at 1 uM; outline: as §2
[13] = biological target: Serine/threonine-protein kinase PAK 4 (Homo sapiens) (UniProt O96013); assay: Inhibition of recombinant PAK4 (unknown origin) assessed as residual activity using [gamma-33P]ATP as substrate at 1 uM; outline: as §3
[14] = biological target: Casein kinase II (Homo sapiens) (UniProt P67870+P68400+P19784); assay: Inhibition of recombinant CK2 (unknown origin) assessed as residual activity using [gamma-33P]ATP as substrate at 1 uM; type: protein-complex assay; outline: as §2
[15] = biological target: Inhibitor of nuclear factor kappa-B kinase subunit beta (Homo sapiens) (UniProt O14920); assay: Inhibition of recombinant IKKbeta (unknown origin) assessed as residual activity using [gamma-33P]ATP as substrate at 1 uM; outline: as §2
Chain of Inhibitor of nuclear factor kappa-B kinase subunit beta (Homo sapiens) (O14920 whole entry): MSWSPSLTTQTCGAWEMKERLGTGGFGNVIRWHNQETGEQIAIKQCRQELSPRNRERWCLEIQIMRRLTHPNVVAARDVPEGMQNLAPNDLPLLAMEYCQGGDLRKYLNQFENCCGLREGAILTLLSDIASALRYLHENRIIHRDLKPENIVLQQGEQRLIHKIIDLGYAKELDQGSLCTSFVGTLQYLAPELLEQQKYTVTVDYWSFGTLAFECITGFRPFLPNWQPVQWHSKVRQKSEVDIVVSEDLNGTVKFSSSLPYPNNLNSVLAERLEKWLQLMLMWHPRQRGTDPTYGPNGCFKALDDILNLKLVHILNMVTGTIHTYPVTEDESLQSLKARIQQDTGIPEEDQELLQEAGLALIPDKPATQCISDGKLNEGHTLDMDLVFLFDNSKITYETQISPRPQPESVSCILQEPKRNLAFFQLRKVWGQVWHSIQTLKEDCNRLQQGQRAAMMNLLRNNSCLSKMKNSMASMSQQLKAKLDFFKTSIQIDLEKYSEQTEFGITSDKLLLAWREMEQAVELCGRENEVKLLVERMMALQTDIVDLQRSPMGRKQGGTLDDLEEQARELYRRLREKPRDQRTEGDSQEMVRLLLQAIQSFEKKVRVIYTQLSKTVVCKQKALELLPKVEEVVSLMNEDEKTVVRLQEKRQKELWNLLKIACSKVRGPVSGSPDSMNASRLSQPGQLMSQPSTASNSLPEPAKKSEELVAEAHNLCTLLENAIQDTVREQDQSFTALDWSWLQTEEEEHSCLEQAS

[16] = biological target: Serine/threonine-protein kinase Chk2 (Homo sapiens) (UniProt O96017); assay: Inhibition of recombinant CHK2 (unknown origin) assessed as residual activity using [gamma-33P]ATP as substrate at 1 uM; outline: as §2
[17] = biological target: 3-phosphoinositide-dependent protein kinase 1 (Homo sapiens) (UniProt O15530); assay: Inhibition of recombinant PDK1 (unknown origin) assessed as residual activity using [gamma-33P]ATP as substrate at 1 uM
[18] = biological target: Serine/threonine-protein kinase MARK1 (Homo sapiens) (UniProt Q9P0L2); assay: Inhibition of recombinant MARK1 (unknown origin) assessed as residual activity using [gamma-33P]ATP as substrate at 1 uM; outline: as §3
[19] = biological target: Dual specificity mitogen-activated protein kinase kinase 1 (Homo sapiens) (UniProt Q02750); assay: Inhibition of recombinant MKK1 (unknown origin) assessed as residual activity using [gamma-33P]ATP as substrate at 1 uM; outline: as §3
[20] = biological target: Serine/threonine-protein kinase N2 (Homo sapiens) (UniProt Q16513); assay: Inhibition of recombinant PRK2 (unknown origin) assessed as residual activity using [gamma-33P]ATP as substrate at 1 uM; outline: as §3
[21] = biological target: Protein-tyrosine kinase 6 (Homo sapiens) (UniProt Q13882); assay: Inhibition of recombinant BRK (unknown origin) assessed as residual activity using [gamma-33P]ATP as substrate at 1 uM; outline: as §2
Homo sapiens = organism: Homo sapiens; assay: Inhibition of recombinant CK1 (unknown origin) assessed as residual activity using [gamma-33P]ATP as substrate at 1 uM; outline: as §2
[22] = biological target: Mitogen-activated protein kinase 11 (Homo sapiens) (UniProt Q15759); assay: Inhibition of recombinant p38 MAPKbeta (unknown origin) assessed as residual activity using [gamma-33P]ATP as substrate at 1 uM; outline: as §1
[23] = biological target: Insulin receptor (Homo sapiens) (UniProt P06213); assay: Inhibition of recombinant IR (unknown origin) assessed as residual activity using [gamma-33P]ATP as substrate at 1 uM; outline: as §2
Chain of Insulin receptor (Homo sapiens) (P06213 28-758 limits assumed): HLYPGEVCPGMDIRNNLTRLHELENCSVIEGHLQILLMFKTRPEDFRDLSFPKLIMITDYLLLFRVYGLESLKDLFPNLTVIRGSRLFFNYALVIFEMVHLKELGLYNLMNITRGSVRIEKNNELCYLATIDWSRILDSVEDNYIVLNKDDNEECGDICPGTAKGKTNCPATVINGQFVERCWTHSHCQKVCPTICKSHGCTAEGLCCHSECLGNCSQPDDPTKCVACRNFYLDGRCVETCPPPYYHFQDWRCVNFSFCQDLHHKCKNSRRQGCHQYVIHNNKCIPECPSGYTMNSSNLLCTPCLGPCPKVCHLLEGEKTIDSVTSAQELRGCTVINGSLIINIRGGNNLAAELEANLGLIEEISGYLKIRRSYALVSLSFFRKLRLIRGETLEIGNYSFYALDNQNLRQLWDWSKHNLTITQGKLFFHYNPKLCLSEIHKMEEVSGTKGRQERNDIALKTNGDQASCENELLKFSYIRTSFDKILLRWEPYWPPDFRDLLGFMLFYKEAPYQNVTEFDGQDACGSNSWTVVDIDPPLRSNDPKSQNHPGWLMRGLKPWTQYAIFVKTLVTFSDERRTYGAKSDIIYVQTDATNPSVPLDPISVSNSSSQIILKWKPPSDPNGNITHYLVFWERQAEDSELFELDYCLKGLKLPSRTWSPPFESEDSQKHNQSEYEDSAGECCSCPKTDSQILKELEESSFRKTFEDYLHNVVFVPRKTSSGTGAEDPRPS
Chain of Insulin receptor (Homo sapiens) (P06213 763-1382 limits assumed): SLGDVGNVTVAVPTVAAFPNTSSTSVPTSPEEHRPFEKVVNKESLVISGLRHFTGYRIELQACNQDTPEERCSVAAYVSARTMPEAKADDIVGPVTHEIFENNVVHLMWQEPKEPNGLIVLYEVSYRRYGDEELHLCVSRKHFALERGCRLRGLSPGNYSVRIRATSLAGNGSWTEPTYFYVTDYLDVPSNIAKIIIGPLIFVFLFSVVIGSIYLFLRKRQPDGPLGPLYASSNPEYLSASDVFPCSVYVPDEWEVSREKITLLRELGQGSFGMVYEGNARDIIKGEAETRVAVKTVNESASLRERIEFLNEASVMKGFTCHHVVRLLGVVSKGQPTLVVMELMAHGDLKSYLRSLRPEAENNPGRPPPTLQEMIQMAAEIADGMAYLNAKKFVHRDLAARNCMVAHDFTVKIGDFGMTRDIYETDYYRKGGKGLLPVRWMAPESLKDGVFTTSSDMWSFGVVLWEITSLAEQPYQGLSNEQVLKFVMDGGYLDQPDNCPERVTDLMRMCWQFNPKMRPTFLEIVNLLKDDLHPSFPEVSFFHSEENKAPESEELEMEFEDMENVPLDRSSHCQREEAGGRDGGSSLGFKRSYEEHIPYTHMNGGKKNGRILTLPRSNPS

[24] = biological target: SRSF protein kinase 1 (Homo sapiens) (UniProt Q96SB4); assay: Inhibition of recombinant SRPK1 (unknown origin) assessed as residual activity using [gamma-33P]ATP as substrate at 1 uM; outline: as §1
Chain of SRSF protein kinase 1 (Homo sapiens) (Q96SB4 whole entry): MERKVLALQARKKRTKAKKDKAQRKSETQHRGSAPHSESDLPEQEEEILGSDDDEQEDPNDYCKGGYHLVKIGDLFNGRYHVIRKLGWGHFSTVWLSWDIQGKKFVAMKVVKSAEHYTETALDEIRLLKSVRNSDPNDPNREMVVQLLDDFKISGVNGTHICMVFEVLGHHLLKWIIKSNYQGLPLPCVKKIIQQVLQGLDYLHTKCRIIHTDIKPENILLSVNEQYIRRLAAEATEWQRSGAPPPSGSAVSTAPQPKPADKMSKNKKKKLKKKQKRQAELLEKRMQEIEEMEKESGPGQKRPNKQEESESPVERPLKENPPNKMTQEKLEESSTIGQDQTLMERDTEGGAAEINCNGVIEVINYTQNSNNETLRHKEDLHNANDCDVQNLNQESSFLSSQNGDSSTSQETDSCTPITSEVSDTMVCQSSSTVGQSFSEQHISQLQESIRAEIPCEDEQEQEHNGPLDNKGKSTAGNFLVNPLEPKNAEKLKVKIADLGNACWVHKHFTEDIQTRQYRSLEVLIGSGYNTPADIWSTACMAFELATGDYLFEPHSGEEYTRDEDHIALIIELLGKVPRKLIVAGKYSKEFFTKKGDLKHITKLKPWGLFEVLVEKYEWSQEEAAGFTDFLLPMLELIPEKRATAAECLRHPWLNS

[25] = biological target: Tyrosine-protein kinase BTK (Homo sapiens) (UniProt Q06187); assay: Inhibition of recombinant BTK (unknown origin) assessed as residual activity using [gamma-33P]ATP as substrate at 1 uM; outline: as §2
Chain of Tyrosine-protein kinase BTK (Homo sapiens) (Q06187 whole entry): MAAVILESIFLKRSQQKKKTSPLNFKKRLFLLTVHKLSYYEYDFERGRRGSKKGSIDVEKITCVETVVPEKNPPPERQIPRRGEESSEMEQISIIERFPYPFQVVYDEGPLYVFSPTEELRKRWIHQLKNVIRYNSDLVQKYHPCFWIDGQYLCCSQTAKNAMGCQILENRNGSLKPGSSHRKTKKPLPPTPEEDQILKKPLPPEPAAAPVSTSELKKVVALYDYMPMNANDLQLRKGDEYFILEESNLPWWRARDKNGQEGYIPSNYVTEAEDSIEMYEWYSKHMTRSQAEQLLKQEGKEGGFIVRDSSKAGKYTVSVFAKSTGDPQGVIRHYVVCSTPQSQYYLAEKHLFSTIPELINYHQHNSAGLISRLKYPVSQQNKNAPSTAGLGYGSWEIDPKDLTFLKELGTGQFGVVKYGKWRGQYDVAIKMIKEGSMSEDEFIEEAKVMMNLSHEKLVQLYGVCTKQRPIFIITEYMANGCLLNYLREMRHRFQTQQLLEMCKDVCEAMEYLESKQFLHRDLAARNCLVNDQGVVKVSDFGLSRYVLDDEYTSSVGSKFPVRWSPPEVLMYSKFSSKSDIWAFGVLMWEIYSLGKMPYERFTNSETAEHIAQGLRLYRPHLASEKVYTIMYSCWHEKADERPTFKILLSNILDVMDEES

Chain of Proto-oncogene tyrosine-protein kinase Src (Homo sapiens) (P12931 2-536 limits assumed): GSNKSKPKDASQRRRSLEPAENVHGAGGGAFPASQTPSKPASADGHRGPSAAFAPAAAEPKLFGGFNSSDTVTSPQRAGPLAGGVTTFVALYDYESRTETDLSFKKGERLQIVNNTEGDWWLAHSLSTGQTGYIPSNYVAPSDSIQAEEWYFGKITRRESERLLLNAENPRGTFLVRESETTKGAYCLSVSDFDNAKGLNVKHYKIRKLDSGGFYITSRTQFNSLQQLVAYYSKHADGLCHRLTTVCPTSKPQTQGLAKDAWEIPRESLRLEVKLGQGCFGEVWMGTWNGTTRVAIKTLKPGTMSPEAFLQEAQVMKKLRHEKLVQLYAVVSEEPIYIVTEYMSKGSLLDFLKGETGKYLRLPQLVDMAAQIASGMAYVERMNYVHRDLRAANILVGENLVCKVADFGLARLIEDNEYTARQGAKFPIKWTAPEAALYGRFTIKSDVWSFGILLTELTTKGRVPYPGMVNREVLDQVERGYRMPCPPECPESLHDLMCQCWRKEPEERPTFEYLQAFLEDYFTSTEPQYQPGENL

| Activity [1] [%] | Activity [2] [%] | Activity [3] [%] | Activity [4] [%] | Activity [5] [%] | Activity [6] [%] | Activity [7] [%] | Activity [8] [%] | Activity [9] [%] | Activity [10] [%] | Activity [11] [%] | Activity [12] [%] | Activity [13] [%] | Activity [14] [%] | Activity [15] [%] | Activity [16] [%] | Activity [17] [%] | Activity [18] [%] | Activity [19] [%] | Activity [20] [%] | SMILES | further results |
| --- | --- | --- | --- | --- | --- | --- | --- | --- | --- | --- | --- | --- | --- | --- | --- | --- | --- | --- | --- | --- | --- |
| 22 | 5 | 35 | 94 | 18 | 64 | 76 | 91 | 24 | 17 | 88 | 58 | 15 | 43 | 74 | 59 | 68 | 31 | 41 | 85 | CC[C@H](CO)Nc1nc(NC(=N)N)c2ncn(C(C)C)c2n1 | Activity [21]: 50%; Activity (Homo sapiens): 15%; Activity [22]: 64%; Activity [23]: 5%; Activity [24]: 22%; Activity [25]: 53% |
| 6 | 7 | 24 | 94 | 12 | 75 | 74 | 96 | 17 | 18 | 91 | 59 | 12 | 33 | 76 | 42 | 62 | 39 | 28 | 84 | CC[C@@H](CO)Nc1nc(NC(=N)N)c2ncn(C(C)C)c2n1 | Activity [21]: 44%; Activity (Homo sapiens): 21%; Activity [22]: 66%; Activity [23]: 3%; Activity [24]: 14%; Activity [25]: 48% |
